{
  "source": "paper PMC3366067",
  "about": "(Blood Cancer Journal, 2012)",
  "key": {"SET-2 xenografts": {"system": "SET-2 xenografts", "test": "Subcutaneous SET-2 model of megakaryoblastic leukemia", "type": "in vivo, mouse", "details": "d18", "how_it_was_run": "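Female SCID-beige mice (9 weeks; n=12 per group) were implanted s.c. with 5 × 10^6 SET-2 cells in Matrigel. From d33 post-implantation, they were dosed orally for 19 days (d0–d18), with separate doses at least 8 h apart. Tumor volume was measured by caliper as (w²×l)/2, and tumors were weighed at the end. Synergy was assessed by Clarke's CI, with <0 counted as synergy. Statistics used ANOVA/Dunnett.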"}, "MOLM-13 s.c. xenografts": {"system": "MOLM-13 s.c. xenografts", "test": "Subcutaneous MOLM-13 xenograft model", "type": "in vivo, mouse", "details": "for reduction in tumor weight: d7", "how_it_was_run": "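Female SCID mice (n=12 per group) were given 5 × 10^6 MOLM-13 cells s.c. with Matrigel. Treatment started on d11 and ran 8 days, all oral: 50 mg/kg pacritinib daily in the evenings and 75 mg/kg pracinostat every other day. On the last day, tumors were excised and weighed. Metastases to lungs, breast fat-pad and lymph nodes were counted. Statistics used ANOVA/Dunnett.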"}, "[1]": {"test": "Pharmacokinetic analysis of pracinostat and pacritinib in plasma", "type": "in vivo, mouse", "details": "d14 vs d1"}, "MCP-1": {"system": "MCP-1", "test": "Plasma cytokine/chemokine analysis in SET-2 tumor-bearing mice", "type": "in vivo, mouse", "details": "d18", "how_it_was_run": "(§1)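 Plasma came from female SCID-beige mice bearing s.c. SET-2 tumors (5 × 10^6 cells) that had been dosed orally with the test compounds in the efficacy study. It was collected on d18, 3 h post-dose. A Luminex 32-plex mouse cytokine/chemokine panel measured the analytes. Comparators were uninoculated naive mice and vehicle-treated tumor-bearing mice.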"}, "[2]": {"system": "IL-6, IP-10, KC and MIP-1α", "test": "Plasma cytokine/chemokine analysis in SET-2 tumor-bearing mice", "type": "in vivo, mouse", "how_it_was_run": "as §1"}, "pSTAT5 in SET-2 tumors": {"system": "pSTAT5 in SET-2 tumors", "test": "pSTAT5 levels in SET-2 tumors after chronic treatment", "type": "in vivo, mouse", "details": "end of study", "how_it_was_run": "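SET-2 s.c. tumors came from female SCID-beige mice dosed orally d0–d18. They were excised on the last treatment day, 3 h post-dose, and lysed. pSTAT5 was measured by western blot and compared with vehicle-treated animals.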"}, "[3]": {"system": "pFLT3, FLT3 in MOLM-13 tumors", "test": "Western blot analysis of MOLM-13 tumors", "type": "in vivo, mouse", "details": "chronic treatment with pacritinib alone, d7"}, "[4]": {"test": "Toxicokinetic studies in mice, single agent", "type": "in vivo", "details": "data not shown"}, "[5]": {"system": "panel of 11 AML cell lines", "test": "Cell proliferation assay", "type": "cell-based", "details": "Homo sapiens, 48 h, read-out: IC50 on cell proliferation", "how_it_was_run": "(§2)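 Cells were seeded at a predetermined optimal density in log phase and rested 2 h before treatment. They were then exposed for 48 h to test compound in 9 serial-dilution steps from 10 μM to 1.5 nM, with 0.1% solvent. Viability was read by CellTiter-Glo luminescence. At least three independent experiments were run in triplicate, and IC50 came from curve fitting.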"}, "HL-60": {"system": "HL-60", "test": "Cell proliferation assay and in vitro synergy", "type": "cell-based", "details": "Homo sapiens, HL-60, 48 h, read-out: IC50 on cell proliferation", "how_it_was_run": "as §2"}, "[6]": {"system": "pJAK2, JAK2, pSTAT5 and STAT5 in JAK2^V617F mutant cells (HEL92.1.7 and SET-2)", "test": "Western blot of JAK-STAT signaling", "type": "cell-based, human", "details": "125–500 nM for 24 h", "how_it_was_run": "(§3)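 Cells were treated with test compound at 125–500 nM for 24 h, then lysed. Western blots of 25 μg total lysate were probed for pJAK2 (Y1007/1008), JAK2, pSTAT5 (Y694) and STAT5. JAK2V617F lines were compared with JAK2 wt lines.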"}, "[7]": {"system": "pJAK2, JAK2, pSTAT5 and STAT5 in JAK2 wt 32D cells", "test": "Western blot of JAK-STAT signaling", "type": "cell-based, murine", "details": "125–500 nM for 24 h", "how_it_was_run": "as §3"}, "[8]": {"system": "pJAK2, JAK2, pSTAT5 and STAT5 in JAK2 wt KARPAS 1106-P cells", "test": "Western blot of JAK-STAT signaling", "type": "cell-based", "details": "data not shown", "how_it_was_run": "as §3"}, "[9]": {"system": "pFLT3 (Y591) in MV4-11 cells (FLT3-ITD)", "test": "Western blot of FLT3 signaling", "type": "cell-based, human", "details": "500 nM, 24 h", "how_it_was_run": "(§4)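 Cells were treated with test compound at graded concentrations for 24 h, then lysed. Western blots loaded 50 μg total lysate for pFLT3 (Y591) and FLT3, and 25 μg for the other proteins. Other antibodies were pSTAT5 (Y694) and STAT5. FLT3-ITD lines were compared with wt-FLT3 RS4;11 cells.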"}, "[10]": {"system": "pFLT3 (Y591) in MOLM-13 cells (FLT3-ITD)", "test": "Western blot of FLT3 signaling", "type": "cell-based, human", "details": "500 nM, 24 h", "how_it_was_run": "as §4"}, "[11]": {"system": "pFLT3, FLT3 and pSTAT5 in RS4;11 cells (wt FLT3)", "test": "Western blot of FLT3 signaling", "type": "cell-based, human", "details": "RS4;11, 24 h, compared with FLT3-ITD cell lines", "how_it_was_run": "as §4"}, "MV4-11 xenografts": {"system": "MV4-11 xenografts", "test": "Subcutaneous MV4-11 xenograft model", "type": "in vivo, mouse", "how_it_was_run": "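Female BALB/c nude mice (8–10 weeks; n=10 per group) were implanted s.c. in the right flank with 1 × 10^7 MV4-11 cells in serum-free medium mixed 1:1 with Matrigel. From d9, they received 25 or 50 mg/kg per day by oral gavage (10 ml/kg) for 21 days. Tumor volume was measured by caliper as (w²×l)/2. Statistics used ANOVA/Bonferroni.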"}, "HEL92.1.7 xenografts": {"system": "HEL92.1.7 xenografts", "test": "Subcutaneous HEL92.1.7 xenograft model", "type": "in vivo, mouse", "details": "HEL92.1.7 model, 75 or 125 mg/kg every other day for 17 days", "how_it_was_run": "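Female BALB/c nude mice (8–10 weeks; n=5 per group) were implanted s.c. in the right flank with 5 × 10^6 HEL92.1.7 cells in serum-free medium mixed 1:1 with Matrigel. From d18, they were dosed by oral gavage (10 ml/kg) at 75 or 125 mg/kg every other day for 17 days. Tumor volume was measured by caliper as (w²×l)/2.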"}, "[12]": {"system": "HL-60 cells engrafted orthotopically", "test": "Orthotopic AML model", "type": "in vivo, mouse", "how_it_was_run": "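Female SCID mice (n=6 per group) received 1 × 10^7 HL-60 cells i.v. in 100 μl serum-free medium. From d30, once disease was established, they were dosed with 125 mg/kg test compound thrice weekly by oral gavage at 10 ml/kg. Paralysis symptoms were scored. Blood counts were taken from tail blood with a hematology analyzer and compared with age-matched uninoculated SCID mice. Statistics used ANOVA/Bonferroni.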"}, "[13]": {"details": "pacritinib 150 mg/kg twice daily"}},
  "data": [
    {"smiles": "C1=C/COCc2cc(ccc2OCCN2CCCC2)Nc2nccc(n2)-c2cccc(c2)COC/1", "note": "[pacritinib]", "values": [
      {"measurement": "TGI (tumor volume)", "setting": "SET-2 xenografts; [13]", "result": 61, "unit": "%"},
      {"measurement": "TGI on the basis of tumor weight", "setting": "SET-2 xenografts; [13]", "result": 47, "unit": "%"},
      {"measurement": "reduction in tumor weight", "setting": "MOLM-13 s.c. xenografts; pacritinib 50 mg/kg daily", "result": 14.7, "unit": "%"},
      {"measurement": "reduction of metastatic incidences", "setting": "MOLM-13 s.c. xenografts; single-agent pacritinib", "result": 60, "unit": "%"},
      {"measurement": "increase in AUC after chronic dosing in combination", "setting": "[1]; pacritinib", "result": "approximately four-fold"},
      {"measurement": "increase in Cmax after chronic dosing in combination", "setting": "[1]; pacritinib", "result": "approximately two-fold"},
      {"measurement": "reduction of plasma MCP-1 levels", "setting": "MCP-1; pacritinib single agent", "result": 10, "unit": "%"},
      {"measurement": "plasma IL-6, IP-10, KC and MIP-1α", "setting": "[2]; single-agent pacritinib", "result": "normalization"},
      {"measurement": "decrease of pSTAT5 levels in tumors", "setting": "pSTAT5 in SET-2 tumors; pacritinib 150 mg/kg twice daily, 3 h post dose", "result": "about 50%"},
      {"measurement": "total levels of FLT3 in tumors", "setting": "[3]", "result": "increased expression total levels of FLT3 significantly"},
      {"measurement": "increase in exposure following repeated dosing", "setting": "[4]", "result": "two-fold"}
    ]},
    {"smiles": "CCCCc1nc2cc(/C=C/C(=O)NO)ccc2n1CCN(CC)CC", "note": "[pracinostat]", "values": [
      {"measurement": "IC50", "setting": "[5]", "result": "70 to 560", "unit": "nM"},
      {"measurement": "IC50", "setting": "HL-60", "result": 70, "unit": "nM"},
      {"measurement": "pJAK2 (Y1007/08) and pSTAT5 (Y694) levels, total JAK2 and STAT5 protein", "setting": "[6]", "result": "decreased"},
      {"measurement": "pJAK2, JAK2, pSTAT5 and STAT5 protein levels", "setting": "[7]", "result": "remained unaffected"},
      {"measurement": "pJAK2, JAK2, pSTAT5 and STAT5 protein levels", "setting": "[8]", "result": "remained unaffected"},
      {"measurement": "pFLT3 (Y591) level", "setting": "[9]", "result": "near-total ablation"},
      {"measurement": "pFLT3 (Y591) level", "setting": "[10]", "result": "near-total ablation"},
      {"measurement": "levels of pFLT3 and FLT3, and pSTAT5", "setting": "[11]", "result": "reduced, but to a lesser extent"},
      {"measurement": "Complete tumor regression at the end of the treatment", "setting": "MV4-11 xenografts; 50 mg/kg per day for 21 days", "result": "6 out of 10"},
      {"measurement": "maximum body weight loss", "setting": "MV4-11 xenografts; MV4-11 model, 25 or 50 mg/kg per day for 21 days", "result": 7, "unit": "%"},
      {"measurement": "maximum body weight loss", "setting": "HEL92.1.7 xenografts", "result": 4.7, "unit": "%"},
      {"measurement": "numbers of platelets", "setting": "[12]; 125 mg/kg thrice weekly", "result": "without significantly reducing"},
      {"measurement": "delay of the disease onset", "setting": "[12]; 125 mg/kg thrice weekly from d30", "result": 17, "unit": "days"},
      {"measurement": "blood counts (white blood counts, lymphocyte counts)", "setting": "[12]; 125 mg/kg thrice weekly, d15 of the study", "result": "normalizing blood counts to the levels of disease-free mice"},
      {"measurement": "reduction of death caused by progressive AML", "setting": "[12]; 125 mg/kg thrice weekly, study d24", "result": 50, "unit": "%"},
      {"measurement": "TGI on the basis of tumor weight", "setting": "SET-2 xenografts; pracinostat 75 mg/kg q.o.d", "result": 42.5, "unit": "%"},
      {"measurement": "reduction in tumor weight", "setting": "MOLM-13 s.c. xenografts; pracinostat 75 mg/kg q.o.d", "result": 19.2, "unit": "%"},
      {"measurement": "reduction of metastatic incidences", "setting": "MOLM-13 s.c. xenografts; single-agent pracinostat", "result": 50, "unit": "%"},
      {"measurement": "pharmacokinetic parameters after 14 days of co-administration with pacritinib", "setting": "[1]; pracinostat", "result": "similar"},
      {"measurement": "reduction of plasma MCP-1 levels", "setting": "MCP-1; pracinostat single agent", "result": 40, "unit": "%"},
      {"measurement": "plasma IL-6, IP-10, KC and MIP-1α", "setting": "[2]; single-agent pracinostat", "result": "normalization"},
      {"measurement": "pSTAT5 levels in tumors compared with vehicle treated animals", "setting": "pSTAT5 in SET-2 tumors; pracinostat 75 mg/kg every other day", "result": "increased pSTAT5 levels"}
    ]}
  ]
}
